What was measured:
Assay type in all cases: organism-based
Mus musculus [1] = experiment: Toxicity in mouse assessed as mouse survival at 400 mg/kg, ip qd on day 19; parameters: dose 400 mg/kg, route intraperitoneal; settings: in vivo
Method in brief: (§1)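 Female athymic nude mice were given intraperitoneal injections of 400, 200 or 100 mg/kg, one mouse per dose level. Body weight loss was monitored, and survival was recorded after 19 days.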

Mus musculus [2] = experiment: Toxicity in mouse assessed as mouse survival at 200 mg/kg, ip qd on day 19; parameters: dose 200 mg/kg, route intraperitoneal; settings: in vivo; method in brief: as §1
Mus musculus [3] = experiment: Toxicity in mouse assessed as mouse survival at 50 mg/kg, ip qd on day 19; parameters: dose 50 mg/kg, route intraperitoneal; settings: in vivo
Mus musculus [4] = experiment: Toxicity in mouse assessed as mouse survival at 100 mg/kg, ip qd on day 19; parameters: dose 100 mg/kg, route intraperitoneal; settings: in vivo; method in brief: as §1
[5] = Toxicity in mouse assessed as mouse survival administered intraperitoneally once daily measured after 19 days; settings: in vivo, ip; method in brief: as §1
Mus musculus [6] = experiment: Toxicity in mouse assessed as mouse survival at 25 mg/kg, ip qd on day 19; parameters: dose 25 mg/kg, route intraperitoneal; settings: in vivo

## O=C1NC(=O)C(=Cc2cn(Cc3ccccc3)c3ccccc23)C(=O)N1
Mus musculus [1]
  Activity: Toxic
Mus musculus [2]
  Activity: Toxic
Mus musculus [3]
  Activity: Non-toxic
Mus musculus [4]
  Activity: Toxic
[5]
  MTD at 456 h: 50 mg/kg
Mus musculus [6]
  Activity: Non-toxic

## CN1C(=O)C(=Cc2cn(Cc3ccccc3)c3ccccc23)C(=O)N(C)C1=O
Mus musculus [1]
  Activity: Non-toxic
Mus musculus [2]
  Activity: Non-toxic
Mus musculus [4]
  Activity: Non-toxic
[5]
  MTD at 456 h: 400 mg/kg
